Measurements: ChEMBL document CHEMBL4513216, “Probing the Open Global Health Chemical Diversity Library for Multistage-Active Starting Points for Next-Generation Antimalarials” (ACS Infect Dis, 2020)

Assay: Toxicity liver stage against HepG2, at 10uM
Format: cell-based
Parameters: test concentration 10 uM, cell line HepG2-A16-CD81EGFP
Details: human, HepG2-A16-CD81EGFP cells; read-out: INHIBITION
In short: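 Uninfected HepG2-A16-CD81EGFP cells, 3 × 10^3 per well, 1536-well, plated on prespotted compound at 10 μM final, parasite-free screening media added to match infected plates; puromycin 10 μM positive, DMSO 0.5% negative; run in parallel with 48 h PbLuc assay at 37 °C, 5% CO2; viability by CellTiter-Glo luminescence, normalized to controls.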

Compound | cytotoxicity at 10 µM [%]
Cc1cc(C(=O)N(C)Cc2cccs2)nc(N2CCCC2)n1 | 7.85
Cc1c(C)n2c(SCC(=O)N3CCOCC3)nnc2[nH]c1=O | 3.26
CC(C)CC(CNC(=O)c1cccnc1Oc1cccnc1)N(C)C (stereo not drawn) | 1.44
COc1cccc(NC(=O)c2cc3c([nH]c2=O)CCCC3=O)c1 | -3.35
O=C(CC1CCCC1)NCCn1ccc(-c2ccccn2)n1 | 5.5
CNS(=O)(=O)CC(=O)N1CC2(CCCC2)c2c(F)cccc21 | -1.21
CC(C)=CCN1C[C@@H]2CC[C@H]1CN(Cc1cc(=O)[nH]c(=O)[nH]1)C2 | -17.3
CC(C)C(C#N)N1CCN(C(=O)c2cc(-c3ccccn3)no2)CC1 (stereo not drawn) | -1.54
CCOc1nnc(CN2CCN(CCOC)C(C)C2)s1 (stereo not drawn) | -11.1
COCCN1CC(C(=O)NCc2cccnc2-n2cccn2)CC1=O (stereo not drawn) | 3.74
CN(CC(=O)N1CCCC1)C(=O)c1ccccc1F | 11.7
CCOCc1cnc2n1CCN(Cc1cccs1)C2C (stereo not drawn) | 11.3
COc1ccc(OC)c(CCNc2ncc(S(N)(=O)=O)s2)c1 | 3.75
O=S(=O)(NCc1ccc(S(=O)(=O)N2CCCC2)s1)c1cc(Cl)cc(Cl)c1 | -11.1
CSc1cccc(CN2CCC(CCC(=O)NC3CC3)CC2)c1 | 1.28
COc1ccc(C)cc1NC(=O)Cn1nc(C)c(C#N)c1N | -22.9
Cn1nc(CNC(=O)C2CCCC2)cc1C1CC1 | -0.265
O=C(NCC1(CO)CC1)c1ccccc1Br | -0.734
Cc1nc(C(NC(=O)CN(C)C(C)C)c2ccccc2F)no1 (stereo not drawn) | -2.64
CCC(SC)C(=O)N1CCC(n2ccnn2)CC1 (stereo not drawn) | -41.5
CCc1noc(C(C)N2CCN(c3ccc(C#N)cc3F)CC2)n1 (stereo not drawn) | -9.7
COC(=O)NCC(=O)N(C)Cc1csc(-c2cccs2)n1 | -2.67
Cc1ccc(C2(O)CCN(Cc3nc(C)n4ccccc34)CC2)nc1 | 3.43

Compound | cytotoxicity at 10 µM [%]
c1ncn(CC2CCCCN2Cc2noc(C3CC3)n2)n1 (stereo not drawn) | -0.935
O=S1(=O)CCC(S(=O)(=O)c2cccc(S(=O)(=O)N3CCCC3)c2)C1 (stereo not drawn) | 3.45
CC(=O)NCCNC(=O)CN1CCOC(Cn2cc(C)cn2)C1 (stereo not drawn) | -4.44
CC(C)CN(CC(O)c1ccccc1)C(=O)Nc1nccs1 (stereo not drawn) | -1.96
CC(C)(C)C(=O)CN1Cc2ccccc2NCCC1=O | -3.19
Cc1nc(C)n(CC2CCCN(Cc3nnc(C4CC4)o3)C2)n1 (stereo not drawn) | -12.9
c1ccc(COc2ccccc2NC2CCOCC2)nc1 | 2.2
COC(=O)COn1c(SC)nc2ccccc2c1=O | -6.53
Cn1cc(CNC2CCc3c(ccc(=O)n3Cc3ccncc3)C2)cn1 (stereo not drawn) | -102
CN1CCCN(C(=O)NCCOc2ccc3c(c2)OCO3)CC1 | -17.5
Cc1cnc(NC2CCc3c(ccc(=O)n3CC3CC3)C2)nc1 (stereo not drawn) | -137
COCCC(=O)Nc1cnn(COc2ccc(F)cc2Cl)c1 | -8.68
CS(=O)(=O)N1CCCC12CCCN(S(=O)(=O)c1cccc(F)c1)C2 (stereo not drawn) | 0.88
Cc1nsc(N2CCCN(C(=O)NCc3cc(C)on3)CC2)n1 | -1.63
Cc1nn(C)c(N(C)C)c1CNCCS(C)(=O)=O | -17.4
Fc1cccc(Cc2cncc(C3CCCN3C3CCOCC3)n2)c1 (stereo not drawn) | -0.685
Cc1ccc(Br)cc1NC(=O)NC1CCC2(C1)OCCO2 (stereo not drawn) | 15.6
CC(C)CNC(=O)Cc1cnc(-n2cccc2)s1 | -3.66
COCCN1CCO[C@@H]2CN(C(=O)c3ccc4[nH]ccc4c3)CC[C@@H]2C1 | -110
CNC(=O)[C@H]1C[C@H]2OCC[C@H]2N(Cc2cccc3ccccc23)C1 | 7.67
Cn1cc(C(=O)CC2CCCN2C(=O)c2n[nH]c3ccccc23)cn1 (stereo not drawn) | -0.842
CN(Cc1cncnc1)Cc1cn2c(n1)CN(C1CCOC1)CC2 (stereo not drawn) | -9.36
COc1cccc(CC(=O)N2CCC(Cc3nnc(SC)n3C)CC2)c1 | -40.2

Compound | cytotoxicity at 10 µM [%]
CN1Cc2ccccc2CC2(CCN(C(=O)[C@H]3CCCO3)CC2)C1=O | -113
CCc1ccc(C(=O)N(c2cccnc2)C(C)C)cc1S(C)(=O)=O | 2.62
CCOCC(=O)N1CCC(c2nccn2CC2CC2)CC1 | -7.18
CCN(CC1CCCCO1)C(=O)CCNC(=O)c1ccccc1F (stereo not drawn) | -42.9
CC(C)c1nc(CNC(=O)c2ccc(C(C)N3CCCCC3)o2)cs1 (stereo not drawn) | -9.93
Cn1cc(CN(Cc2ccccc2)CC(O)c2cccs2)cn1 (stereo not drawn) | -8.59
CN(c1ncccc1C#N)C1CCN(CCc2ccccn2)CC1 | 0.926
O=C(CN1CCOC(Cn2cccn2)C1)Nc1cccnc1 (stereo not drawn) | 10.7
O=C(c1cccnc1)N1CCOC2(COCCN(c3cncnc3)C2)C1 (stereo not drawn) | 4.53
CN(Cc1cn(C2CCNCC2)nn1)CC1CCCO1 (stereo not drawn) | -4.76
O=C(NCC1CC1)C1CCC2(CCN(C(=O)c3ccccn3)CC2)O1 (stereo not drawn) | 9.74
Cn1cc(-c2nc(CN3CCn4c(nnc4C4CC4)C3)cs2)cn1 | -1.07
CN(C)C(C(=O)N1CCSCC1)c1ccccc1F (stereo not drawn) | 0.32
CCn1cc(NC(=O)NCc2ccc3c(c2)OCCO3)cn1 | -7.71
CN1CCOC(CNC(=O)Cc2coc(-c3ccccc3)n2)C1 (stereo not drawn) | -25.1
Cc1cccc(OC2CCN(C(=O)NCc3cc[nH]n3)CC2)c1C | 7.41
O=C(C1CC12CCC2)N1CCC(n2cc(-c3ccsc3)nn2)CC1 (stereo not drawn) | 5.85
O=C(CN1C=Nc2ccccc2S1(=O)=O)NCc1ccccc1F | -3.73
CCOCc1ccccc1NC(=O)NC1CCN(C(=O)OCC)CC1 | -14.5
Cc1ccc(CNc2cnn(CC(F)F)c2)cc1C | -0.71
CC(=O)NCC(=O)N1CCN(CC2CC2)c2ncccc2C1 | 0.359
COc1nn(C)c2c1CCCN(S(=O)(=O)c1cccc(F)c1)C2 | -129
c1cnc(NCc2noc3c2CN(C2CCOC2)CC3)nc1 (stereo not drawn) | -3.71

Compound | cytotoxicity at 10 µM [%]
C[C@@H]1CN(c2cccnn2)CC[C@@]1(O)C1CCOCC1 | 2.72
CCCc1cc(C(=O)NCCN2C(=O)c3ccccc3C2=O)[nH]n1 | 2.29
Cc1sc(-c2ccco2)nc1C(=O)N(CC1CCOC1)C1CC1 (stereo not drawn) | 0.714
CCN(C(=O)c1cc(C)oc1C)C1CC1 | -5.89
CCSCCC(=O)NC1CCN(C(C)c2ccccc2)CC1 (stereo not drawn) | -1.22
COCC1CCN(C(=O)c2cn(Cc3ccccc3C(F)(F)F)nn2)C1 (stereo not drawn) | 6.86
Cc1cccc(C2CCCN(C(=O)CN3CCCC3=O)C2)c1 (stereo not drawn) | -0.942
CCC1CNCc2cc3c(OC)ccc(OC)c3nc2O1 (stereo not drawn) | -4.22
Clc1cc(CN2CCCN3CCCC3C2)c2ncccc2c1 (stereo not drawn) | 19.5
CCc1noc(CN(CCc2ccccc2)C2CCN(C)CC2)n1 | 0.15
CCNc1nc(C(=O)N(C)Cc2nc(CC)no2)cs1 | -6.56
c1ccc(COC[C@H]2CC[C@H]3[C@H](CCN3Cc3cccs3)O2)nc1 | -85
O=C(Cn1cc(I)cn1)N1CCc2ccccc2C1 | 11.2
CCc1nc(C)c([C@H]2CN(C)C[C@@H]2C(=O)Nc2cccc3cn[nH]c23)[nH]1 | -3.44
CCc1ccc(CN2CCNC(C(=O)N3CCN(C)CC3)C2)o1 (stereo not drawn) | -0.891
OCCOCCN1CCCC1c1nc2cc(F)ccc2[nH]1 (stereo not drawn) | -17.5
CC(C)(C(=O)O)S(=O)(=O)c1ccc(Br)cc1 | 4.67
Cc1ccc(F)c(-n2nnc(C(=O)O)c2-c2ccncc2)c1 | -4.89
Cc1cc(Cc2cccc(C(F)(F)F)c2)cc(C2CCCNC2)n1 (stereo not drawn) | -2.34
Cc1nn(C2CCS(=O)(=O)C2)c(O)c1Cc1ccc(Br)cc1 (stereo not drawn) | -41.6
Cc1ccc(-n2nc3n(c2=O)CCN(C(=O)c2ccc(Cl)cc2)C3)cc1 | 6.78
CC(NC(=O)C1=NN(C)C(=O)CC1)c1cccc(Cl)c1 (stereo not drawn) | -2.45
COCCS(=O)(=O)NCc1ccc(N(C)C)c(C)c1 | -8.35

Compound | cytotoxicity at 10 µM [%]
Cn1ncnc1NCc1ccc(Br)cc1 | -11.9
Cc1ccc(C(CNC(=O)c2cc(CC(C)C)nn2C)N(C)C)cc1 (stereo not drawn) | -3.34
CN(C)c1nc(CNC(=O)NC2CCc3ccccc32)cs1 (stereo not drawn) | -3.41
Cc1nc(CN(C)C2CCN(CC(=O)N(C)CCC#N)C2)no1 (stereo not drawn) | -3.6
Cc1nccc(N2CCCC(C)(c3[nH]ncc3C(N)=O)C2)n1 (stereo not drawn) | 1.86
COc1ccc(Br)c(C(=O)NCC2CCN(C(=O)c3ccoc3)CC2)c1 | -21.7
Cc1nc(CCNC(=O)NC2CCN(c3ncccn3)CC2)cs1 | -11.8
O=C(Cc1c[nH]c2ncccc12)NCC(O)c1ccccc1F (stereo not drawn) | -3.43
Cc1cccnc1CNC(=O)N(CCCO)C1CCc2ccccc21 (stereo not drawn) | -11.4
COCCC1(C(=O)O)CCCN(Cc2cc3c(cc2Cl)OCO3)C1 (stereo not drawn) | -5.41
Cc1cc(NC(=O)Cn2nc(C)c(C#N)c2N)ccc1Br | -6.58
CCOc1cc(C(=O)N2CCCC(c3cc(C(N)=O)[nH]n3)C2)ccn1 (stereo not drawn) | -7.37
COCc1ccccc1C(=O)N1CCn2c(nnc2C(C)C)C1 | 2.91
Cn1cc(-c2cnc(N3CCOCC3)nc2)cc1C(=O)NC1CC1 | -80.4
CCCS(=O)(=O)c1ncc(CN2CCC(C)CC2)n1CC1CCCO1 (stereo not drawn) | -5.12
Cc1cc(N2CCCC2c2nccnc2C)ncn1 (stereo not drawn) | -20.8
Cc1cnn(CCNCc2nc(-c3ccsc3)oc2C)c1 | -3.55
CN1CCN(CCCNC(=O)c2cc(Cl)c3c(c2)OCO3)CC1 | -16.7
COCCNc1nc2c(c(NCc3cnc(C)c(C)c3)n1)CCNCC2 | -1.22
CC(C)(C)c1ccn(C2(C(=O)O)CCN(c3nccc(N)n3)CC2)n1 | -6.69
NC(=O)CN1CCC(C(=O)NCCc2nc(-c3ccccc3)cs2)CC1 | -7.85
